ChEMBL document CHEMBL3045139, “N'-Nitro-2-hydrocarbylidenehydrazinecarboximidamides: design, synthesis, crystal structure, insecticidal activity, and structure-activity relationships” (2012)
Converted amounts (≈) assume the structure as drawn. The source made the active and inactive calls. The calls are words filed in the database; no cut-off is given here.

Experiments:
[1] = system: Brevicoryne brassicae; assay: Insecticidal activity against Brevicoryne brassicae (cabbage aphids) measured in field test; assay type: functional, organism-based
Method in brief: (§1)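 Field trials against aphids in northern, middle and southern China used 10% WP and 20% SC formulations. The design was a randomized complete block with five treatments, applied with a hand sprayer. Untreated cabbage or rice served as the control, and imidacloprid 10% WP was the reference.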

[2] = system: Myzus persicae; assay: Insecticidal activity against Myzus persicae (green peach aphid) measured in field test; assay type: functional, organism-based; method in brief: as §1
[3] = system: Myzus persicae; assay: Insecticidal activity against Myzus persicae (green peach aphid) at 25 degC; assay type: functional; conditions: read-out: LD50 (the source's name)

| Compound | Activity [1] | Activity [2] | LC50 [3] [µg/mL] |
| --- | --- | --- | --- |
| CCC/C=N/N(Cc1ccc(Cl)nc1)/C(N)=N/[N+](=O)[O-] | Active | Active | 21 (≈ 70.3 µM) |
| CCN(/N=C/c1ccc(C)cc1)/C(N)=N/[N+](=O)[O-] | Active | Active | 1020 (≈ 4110 µM) |
| N/C(=N\[N+](=O)[O-])N(Cc1ccc(Cl)nc1)/N=C/c1ccc(F)cc1 | Active | Active | 1450 (≈ 4130 µM) |
| CC(C)/C=N/N(Cc1ccc(Cl)nc1)/C(N)=N/[N+](=O)[O-] | Active | Active | 92.5 (≈ 310 µM) |
| C=CCN(/N=C/c1ccccc1Cl)/C(N)=N/[N+](=O)[O-] | Active | Active | 362 (≈ 1290 µM) |
| CCCCN(/N=C/c1ccc(C)cc1)/C(N)=N/[N+](=O)[O-] | Active | Active | 1080 (≈ 3880 µM) |
| CC/C=N/N(CC)/C(N)=N/[N+](=O)[O-] | Active | Active | 523 (≈ 2790 µM) |
| N/C(=N\[N+](=O)[O-])N(Cc1ccc(Cl)nc1)/N=C/c1ccccc1[N+](=O)[O-] | Active | Active | 357 (≈ 946 µM) |
| C=CCN(/N=C/CCCC)/C(N)=N/[N+](=O)[O-] | Active | Active | 400 (≈ 1760 µM) |
| CCCCN(/N=C/c1cccc(OC)c1)/C(N)=N/[N+](=O)[O-] | Active | Active | 1800 (≈ 6130 µM) |
| CC/C=N/N(CCC)/C(N)=N/[N+](=O)[O-] | Active | Active | 283 (≈ 1410 µM) |
| C=C/C=N/N(CCCC)/C(N)=N/[N+](=O)[O-] | Active | Active | 328 (≈ 1540 µM) |
| N/C(=N\[N+](=O)[O-])N(Cc1ccc(Cl)nc1)/N=C/c1ccco1 | Active | Active | 345 (≈ 1070 µM) |
| C=CCN(/N=C/c1ccc(C)cc1)/C(N)=N/[N+](=O)[O-] | Active | Active | 744 (≈ 2850 µM) |
| COc1ccc(/C=N/N(Cc2ccccc2)/C(N)=N/[N+](=O)[O-])cc1 | Active | Active | 3840 (≈ 11700 µM) |
| O=[N+]([O-])/N=C1\NCCN1Cc1ccc(Cl)nc1 [IMIDACLOPRID] | Active | Active | 24.2 (≈ 94.7 µM) |
| CCCCCC/C=N/N(Cc1ccc(Cl)nc1)/C(N)=N/[N+](=O)[O-] | Active | Active | 25.5 (≈ 74.7 µM) |
| CCCC/C=N/N(Cc1ccc(Cl)nc1)/C(N)=N/[N+](=O)[O-] [GUADIPYR] | Active | Active | 25.3 (≈ 81 µM) |
| CCC/C=N/N(CCCC)/C(N)=N/[N+](=O)[O-] | Active | Active | 367 (≈ 1600 µM) |
| CCCCN(/N=C/c1ccccc1)/C(N)=N/[N+](=O)[O-] | Active | Active | 1800 (≈ 6820 µM) |
